In ChEMBL document CHEMBL4304792, “Cinnamonitrile Adjuvants Restore Susceptibility to β-Lactams against Methicillin-Resistant Staphylococcus aureus” (ACS Med Chem Lett, 2019):
Values after ≈ are worked out from the molar mass of the structure shown. Active and inactive are the calls of the source. The rule behind the calls is not given here.

What was measured:
Staphylococcus aureus [1] = test: Potentiation of oxacillin induced antibacterial activity against Staphylococcus aureus NRS70 assessed as oxacillin MIC at 16 uM measured after 16 to 20 hrs in presence of 2% NaCl by microdilution broth method (reference value: 64 mg/L); type: functional
Staphylococcus aureus [2] = test: Potentiation of oxacillin induced antibacterial activity against Staphylococcus aureus Mu50 NRS1 assessed as oxacillin MIC at 8 uM measured after 16 to 20 hrs in presence of 2% NaCl by microdilution broth method (reference value: 256 mg/L); type: functional
Staphylococcus aureus [3] = test: Potentiation of oxacillin induced antibacterial activity against Staphylococcus aureus USA100-NRS382 assessed as oxacillin MIC at 8 uM measured after 16 to 20 hrs in presence of 2% NaCl by microdilution broth method (reference value: 64 mg/L); type: functional
Staphylococcus aureus [4] = test: Potentiation of oxacillin induced antibacterial activity against Staphylococcus aureus USA200-NRS383 assessed as oxacillin MIC at 16 uM measured after 16 to 20 hrs in presence of 2% NaCl by microdilution broth method (reference value: 128 mg/L); type: functional
Staphylococcus aureus [5] = test: Antibacterial activity against Staphylococcus aureus NRS70 measured after 16 to 20 hrs in absence of 2% NaCl by microdilution broth method
Staphylococcus aureus [6] = test: Potentiation of oxacillin induced antibacterial activity against Staphylococcus aureus USA100-NRS382 assessed as oxacillin MIC at 20 uM measured after 16 to 20 hrs in presence of 2% NaCl by microdilution broth method (reference value: 64 mg/L); type: functional
Staphylococcus aureus [7] = test: Potentiation of oxacillin induced antibacterial activity against Staphylococcus aureus NRS384 assessed as oxacillin MIC at 20 uM measured after 16 to 20 hrs in presence of 2% NaCl by microdilution broth method (reference value: 32 mg/L); type: functional
Staphylococcus aureus [8] = test: Antibacterial activity against Staphylococcus aureus MW2 NRS123 measured after 16 to 20 hrs in presence of 2% NaCl by microdilution broth method; type: functional
Staphylococcus aureus [9] = test: Potentiation of oxacillin induced antibacterial activity against Staphylococcus aureus USA100-NRS382 assessed as oxacillin MIC at 16 uM measured after 16 to 20 hrs in presence of 2% NaCl by microdilution broth method (reference value: 64 mg/L); type: functional
Staphylococcus aureus [10] = test: Synergistic antibacterial activity against methicillin resistant Staphylococcus aureus NRS70 assessed as fractional inhibitory concentration index in presence of oxacillin by checkerboard assay; type: functional
Outline: (§1)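 Checkerboard combinations of the adjuvant with oxacillin were tested against MRSA strains NRS1, NRS70 and NRS384. The fractional inhibitory concentration index (FICI) was derived from the combination MICs, and each interaction was classed as synergistic or indifferent (additive).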

Staphylococcus aureus [11] = test: (§2) Inhibition of recombinant full length N-terminal Stre-tagged Staphylococcus aureus NCTC8325 STK1 expressed in Escherichia coli BL21 star (DE3) assessed as decrease in phosphorylation at 100 uM using MBP as substrate measured after 20 mins [33P] gammaATP by SDS-PAGE
Staphylococcus aureus [12] = test: Inhibition of N-terminal His-tagged Staphylococcus aureus capA1ct/B2 expressed in Escherichia coli BL21 star (DE3) assessed as decrease in phosphorylation at 100 uM using MBP as substrate measured after 20 mins in presence of [33P] gammaATP by SDS-PAGE
Staphylococcus aureus [13] = test: Inhibition of N-terminal His-tagged Staphylococcus aureus NCTC8325 RsbV expressed in Escherichia coli BL21 star (DE3) assessed as decrease in phosphorylation at 100 uM measured after 20 mins in presence of [33P] gammaATP by SDS-PAGE
Staphylococcus aureus [14] = test: Inhibition of C-terminal His-tagged Staphylococcus aureus NCTC8325 RsbW expressed in Escherichia coli BL21 star (DE3) assessed as decrease in phosphorylation at 100 uM using RsbV as substrate measured after 20 mins in presence of [33P] gammaATP by SDS-PAGE
Staphylococcus aureus [15] = test: Synergistic antibacterial activity against methicillin resistant Staphylococcus aureus NRS384 assessed as fractional inhibitory concentration index in presence of oxacillin by checkerboard assay; type: functional; outline: as §1
Staphylococcus aureus [16] = test: as §2, with “STK1 domain (1 to 348 residues)” for “STK1”, “mins in presence of” for “mins”
Staphylococcus aureus [17] = test: Synergistic antibacterial activity against methicillin resistant Staphylococcus aureus Mu50 NRS1 assessed as fractional inhibitory concentration index in presence of oxacillin by checkerboard assay; type: functional; outline: as §1

Compound	MIC (Staphylococcus aureus [1])	MIC (Staphylococcus aureus [2])	MIC (Staphylococcus aureus [3])	MIC (Staphylococcus aureus [4])	MIC (Staphylococcus aureus [5])	MIC (Staphylococcus aureus [6])	MIC (Staphylococcus aureus [7])	MIC (Staphylococcus aureus [8])	MIC (Staphylococcus aureus [9])	fractional inhibitory concentration index (FICI) (Staphylococcus aureus [10])	inhibition (Staphylococcus aureus [11])	inhibition (Staphylococcus aureus [12])	inhibition (Staphylococcus aureus [13])	inhibition (Staphylococcus aureus [14])	fractional inhibitory concentration index (FICI) (Staphylococcus aureus [15])	inhibition (Staphylococcus aureus [16])	fractional inhibitory concentration index (FICI) (Staphylococcus aureus [17])
CS(=O)(=O)/C(C#N)=C/c1c(F)ccc(Cc2ccc(Cl)c(Cl)c2)c1F	0.5 µg/mL	16 µg/mL	1 µg/mL	≥ 128 µg/mL	8 µg/mL (≈ 19.9 µM)	≤ 0.03 µg/mL	≤ 0.03 µg/mL	16 µg/mL	1 µg/mL	–	–	–	–	–	–	–	–
CS(=O)(=O)/C(C#N)=C/c1cc(-c2ccc(Cl)c(Cl)c2)ccc1F	2 µg/mL	128 µg/mL	4 µg/mL	≥ 128 µg/mL	16 µg/mL (≈ 43.2 µM)	1 µg/mL	4 µg/mL	16 µg/mL	2 µg/mL	–	–	–	–	–	–	–	–
CS(=O)(=O)/C(C#N)=C/c1cc(Cc2ccc(Cl)c(Cl)c2)ccc1F	0.5 µg/mL	8 µg/mL	1 µg/mL	≥ 128 µg/mL	8 µg/mL (≈ 20.8 µM)	0.25 µg/mL	0.06 µg/mL	≥ 64 µg/mL	1 µg/mL	–	–	–	–	–	–	–	–
N#C/C(=C\c1cc(Cc2ccc(Cl)c(Cl)c2)ccc1F)S(=O)(=O)c1ccccn1	0.03 µg/mL	128 µg/mL	0.5 µg/mL	≥ 128 µg/mL	16 µg/mL (≈ 35.8 µM)	0.12 µg/mL	0.06 µg/mL	16 µg/mL	0.25 µg/mL	–	–	–	–	–	–	–	–
CS(=O)(=O)/C(C#N)=C/c1cc(Cc2ccc(Cl)c(Cl)c2)ccc1OC(F)(F)F	≤ 0.03 µg/mL	8 µg/mL	0.5 µg/mL	–	8 µg/mL (≈ 17.8 µM)	≤ 0.03 µg/mL	≤ 0.03 µg/mL	≥ 64 µg/mL	0.06 µg/mL	0.28	inactive	inactive	inactive	inactive	0.38	inactive	0.28
